KCNK3 inh: human KCNK3 channel inhibition, primary screen. B-score at 10 µM. 340,000 tested, 0.84% active. AID 602410. CHO-KCNK3 thallium flux, FluxOR fluorescence; stronger effect = lower value;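 active means B-score under library mean minus 4 SD, starting fluorescence ratio at most library mean plus 5 SD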;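 further: more negative B-score means stronger inhibition of thallium flux through KCNK3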
KCNQ1 block: inhibitors of human KCNQ1 potassium channel | CHO-K1 KCNQ1, FluxOR thallium flux fluorescence; stronger effect = higher value | AID 2642 | P51787 | B-score at 10 µM | 310,000 tested, 1.3% active;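 active means compounds whose thallium flux B-score, printed positive for inhibition, exceeds three library SD while starting fluorescence stays within three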;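 further: channel opened by potassium depolarization with thallium stimulus after 20 min compound exposure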
hERG rescue: hERG (human) protection from proarrhythmic block; Q12809; CHO-hERG, FluxOR thallium flux, dofetilide IC70 present; activation (rescue from dofetilide block), less the hit threshold, % at 10 µM; 310,000 tested, 0.51% active; AID 1511;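 active means activation above the mean of controls blocked by dofetilide plus 5 SD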;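 further: thallium influx through hERG after potassium depolarization seen as dye fluorescence rise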
KCNK9 inh: inhibitors of human KCNK9 two-pore domain potassium channel; B-score at 10 µM; 310,000 tested, 1.2% active; HEK293 KCNK9, FluxOR thallium flux fluorescence; stronger effect = lower value; AID 488922; Q9NPC2;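 active means ratio B-score over 3 SD below the library mean, with starting fluorescence within 5 SD of its mean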;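 further: negative B-score means less thallium flux so channel inhibition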
Target sequence (Q9NPC2 whole entry, looked up, the tested form may be a part): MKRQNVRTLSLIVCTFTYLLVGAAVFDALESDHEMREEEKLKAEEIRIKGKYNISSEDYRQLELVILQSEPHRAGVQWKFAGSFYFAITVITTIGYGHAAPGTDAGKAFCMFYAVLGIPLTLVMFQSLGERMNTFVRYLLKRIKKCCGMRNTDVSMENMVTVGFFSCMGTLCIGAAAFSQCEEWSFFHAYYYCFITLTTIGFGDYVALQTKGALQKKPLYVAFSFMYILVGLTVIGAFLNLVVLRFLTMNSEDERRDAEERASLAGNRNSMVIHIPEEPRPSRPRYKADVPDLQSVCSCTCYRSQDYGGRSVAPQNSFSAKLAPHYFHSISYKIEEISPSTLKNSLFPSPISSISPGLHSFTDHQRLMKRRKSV
KCNQ1 pot: potentiators or activators of human KCNQ1 potassium channel; CHO-K1 KCNQ1, thallium flux FluxOR fluorescence; stronger effect = higher value; 310,000 tested, 0.35% active; B-score at 10 µM; P51787;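 active means fluorescence ratio B-score, a plate-corrected score, at least three library SD, with initial intensity B-score within 5 SD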
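Assay system: CHO-K1 cells stably expressing KCNQ1; Medium: assay buffer with matched DMSO; Also added: K+/Tl+ depolarizing stimulus; Dosing: single dose; Timing: dye 90 min, compound 20 min, room temperature; Measured by: kinetic FluxOR thallium fluorescence, 10-s 1-Hz baseline, 110-s post-stimulus read; Read-out: peak-minus-minimum fluorescence over initial fluorescence, negative-control normalized, B-scored.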
Starred values were filed as active, the others as inactive. A selection: hits, their analogues and other compounds. The true share with any hit is near 3.1%.

What do the screens show for `CCCn1c(=S)[nH]c2sc3c(c2c1=O)CCCC3`?
KCNK3 inh: inactive; KCNQ1 block: inactive; hERG rescue: 48*; KCNK9 inh: inactive; KCNQ1 pot: 43*

How did COc1ccccc1CC(=O)N1CCN(c2ccccc2)CC1 do in these assays?
KCNK3 inh: inactive; KCNQ1 block: inactive; hERG rescue: -7; KCNK9 inh: inactive; KCNQ1 pot: inactive

What do the screens show for `CCCCC1(Cc2cccc([N+](=O)[O-])c2)C(=O)N(c2ccccc2)N(c2ccccc2)C1=O`?
KCNK3 inh: inactive; KCNQ1 block: 6*; hERG rescue: -7; KCNK9 inh: inactive; KCNQ1 pot: inactive

Results for CCN1CCN(c2c(S(=O)(=O)c3ccc(C)c(C)c3)cnc3ccc(F)cc23)CC1 ?
KCNK3 inh: inactive; KCNQ1 block: inactive; hERG rescue: -7; KCNK9 inh: inactive; KCNQ1 pot: inactive

How did CCC(C)c1ccccc1NC(=O)c1cc2cccc([N+](=O)[O-])c2[nH]1 (stereo unspecified) do in these assays?
KCNK3 inh: inactive; KCNQ1 block: 8*; hERG rescue: -11; KCNK9 inh: inactive; KCNQ1 pot: inactive

Results for O=C(/C=C/c1cccc(Br)c1)c1ccc2c(c1)OCO2 ?
KCNK3 inh: inactive; KCNQ1 block: inactive; hERG rescue: -9; KCNK9 inh: -7.8*; KCNQ1 pot: inactive

What do the screens show for `COc1ccc2nc(SCC(=O)Nc3ccc4[nH]c(=O)[nH]c4c3)[nH]c2c1`?
KCNK3 inh: inactive

What do the screens show for `CCOC(=O)/C(C(N)=NCC(C)C)=C(/O)c1ccccc1`?
KCNK3 inh: inactive; KCNQ1 block: inactive; hERG rescue: -5; KCNK9 inh: inactive; KCNQ1 pot: inactive

How did CCCCOc1ccc(-c2c(C#N)c(N)[nH]c(=S)c2C#N)cc1 do in these assays?
KCNK3 inh: inactive; KCNQ1 block: inactive; hERG rescue: 8.4*; KCNK9 inh: inactive; KCNQ1 pot: inactive

Results for Cc1cc(Br)ccc1NC(=O)CNC(=O)Cn1ncc(Cl)c(Cl)c1=O ?
KCNK3 inh: inactive; KCNQ1 block: inactive; hERG rescue: 4.7*; KCNK9 inh: inactive; KCNQ1 pot: inactive

Results for CCCc1nc2ccc(NC(=O)c3cccs3)cc2c(=O)n1Cc1ccc(Cl)cc1 ?
KCNK3 inh: inactive; KCNQ1 block: inactive; hERG rescue: -9; KCNK9 inh: -6.8*; KCNQ1 pot: inactive

How did Cc1ccc2c(c1)C1(C(=O)N2)N2CCCC2C(C(=O)c2ccc3ccccc3c2)C12C(=O)Nc1ccccc12 (stereo unspecified) do in these assays?
KCNK3 inh: inactive

What do the screens show for `COc1ccc(CN2[C@@H](CC(=O)O)c3ccccc3S2(=O)=O)cc1`?
KCNK3 inh: inactive; KCNQ1 block: inactive; hERG rescue: 6.7*; KCNK9 inh: inactive; KCNQ1 pot: inactive

What do the screens show for `O=C1NCC(COCc2ccccc2)O1` (stereo unspecified)?
KCNK3 inh: inactive; KCNQ1 block: inactive; hERG rescue: -6; KCNK9 inh: inactive; KCNQ1 pot: inactive

Results for CCOC(=O)C1CCCN(C(=O)C2CCN(S(=O)(=O)c3ccc4ccccc4c3)CC2)C1 (stereo unspecified) ?
KCNK3 inh: inactive; KCNQ1 block: inactive; hERG rescue: -16; KCNK9 inh: inactive; KCNQ1 pot: 10*

What do the screens show for `COc1ccc(N=Nc2nc(-c3ccccc3)c(-c3ccccc3)[nH]2)cc1`?
KCNK3 inh: inactive; KCNQ1 block: 6*; hERG rescue: -6; KCNK9 inh: inactive; KCNQ1 pot: inactive

Results for NC(=O)CCS(=O)(=O)c1ccc(Cl)cc1 ?
KCNK3 inh: inactive; KCNQ1 block: inactive; hERG rescue: 6.4*; KCNK9 inh: inactive; KCNQ1 pot: inactive

Results for CCCn1nnnc1COc1ccc(C(N)=O)cc1 ?
KCNK3 inh: inactive; KCNQ1 block: inactive; hERG rescue: -8; KCNK9 inh: inactive; KCNQ1 pot: inactive

Results for CCCN1C(=O)SC(CC(=O)Nc2cccc3ccccc23)C1=O (stereo unspecified) ?
KCNK3 inh: inactive; KCNQ1 block: inactive; hERG rescue: -3; KCNK9 inh: inactive; KCNQ1 pot: inactive

What do the screens show for `CN(Cc1ccccc1)C(=O)c1cccc(NC(=O)Cc2cccc(NC(=O)C3CCN(C(=O)C4CCC4)CC3)c2)c1`?
KCNK3 inh: inactive

Results for COc1ccc(C2(C)CC(C)(C)Nc3ccccc32)cc1 (stereo unspecified) ?
KCNK3 inh: inactive; KCNQ1 block: inactive; hERG rescue: -12; KCNK9 inh: inactive; KCNQ1 pot: 8*

How did Cc1ccccc1-n1nc(C(=O)c2cccs2)cc(-c2nc3ccccc3[nH]2)c1=N do in these assays?
KCNK3 inh: inactive; KCNQ1 block: 6*; hERG rescue: -17; KCNK9 inh: inactive; KCNQ1 pot: inactive

How did COc1ccccc1/C=C/C=C1\Oc2c(ccc(O)c2CN2CCN(CCO)CC2)C1=O do in these assays?
KCNK3 inh: inactive; KCNQ1 block: 6*; hERG rescue: -21; KCNK9 inh: -6.8*; KCNQ1 pot: inactive

Results for Cc1nc2ccccc2n1Cc1ccc(Br)cc1 ?
KCNK3 inh: inactive; KCNQ1 block: 6*; hERG rescue: -14; KCNK9 inh: inactive; KCNQ1 pot: inactive

What do the screens show for `Cc1ccc(CCN2C(Nc3ccccc3)=NC[C@@H]2C)cc1`?
KCNK3 inh: inactive

Results for C[C@@H]1CN([C@@H](C)CO)C(=O)Cc2cc(NC(=O)Nc3ccc4c(c3)OCO4)ccc2O[C@@H]1CN(C)C(=O)NC1CCCCC1 ?
KCNK3 inh: inactive

Results for Cc1ccc(Cl)c(OCCCCN(C)Cc2ccccc2)c1 ?
KCNK3 inh: inactive; KCNQ1 block: inactive; hERG rescue: -9; KCNK9 inh: inactive; KCNQ1 pot: inactive

What do the screens show for `Cc1cccc(-c2noc(CCC(=O)N3CCN(c4cc(C)ccc4C)CC3)n2)c1`?
KCNK3 inh: -9.8*

What do the screens show for `CCN(C(=O)CSc1nc2ccccc2c(=O)n1C(C)COC)C1CCS(=O)(=O)C1` (stereo unspecified)?
KCNK3 inh: inactive; KCNQ1 block: inactive; hERG rescue: -6; KCNK9 inh: inactive; KCNQ1 pot: inactive

Results for COc1ccc(C2=NOC(Cn3nc(C(=O)NCc4ccccc4OC)cc3-c3ccccc3)C2)cc1 (stereo unspecified) ?
KCNK3 inh: inactive; KCNQ1 block: inactive; hERG rescue: -23; KCNK9 inh: inactive; KCNQ1 pot: inactive

Results for CC(C)(C)NC(=O)CSc1nnc(-c2ccco2)n1Cc1ccco1 ?
KCNK3 inh: inactive; KCNQ1 block: inactive; hERG rescue: 4.9*; KCNK9 inh: inactive; KCNQ1 pot: inactive
